According to ChEMBL document CHEMBL1132312, “Conformationally constrained butyrophenones with mixed dopaminergic (D(2)) and serotoninergic (5-HT(2A), 5-HT(2C)) affinities: synthesis, pharmacology, 3D-QSAR, and molecular modeling of (aminoalkyl)benzo- and -thienocycloalkanones as putative atypical antipsychotics” (J Med Chem, 1999):

Experiments:
[1] = target: T1, D(1A) dopamine receptor (Rattus norvegicus, UniProt P18901); test: In vitro ability to displace [3H]SCH-23390 binding from Dopamine 1 (D1) receptor in rat striatal membrane.; type: cell membranes
[2] = pA2 value was evaluated by measuring the inhibition of the 5-HT-induced contraction of rat aorta.; type: functional, tissue-based
In short: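 Thoracic aorta rings, denuded, from male 250-350-g Sprague-Dawley rats. Isometric force recorded after 60 min equilibration under 2 g load, then sensitized with 10 µM 5-HT for 8 min.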

[3] = target: T2, 5-hydroxytryptamine receptor 2A (Rattus norvegicus, UniProt P14842); test: In vitro ability to displace [3H]ketanserin binding from 5-hydroxytryptamine 2A receptor in rat membrane.
[4] = system: Mus musculus; test: In vivo Antipsychotic activity was quantified by induction of catalepsy in mice; type: functional
In short: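 Male CD1 mice, 27 ± 3 g, 6-12 per group, tested 30 min after dosing. Forepaws placed on one horizontal wire, hindpaws on another 6 cm away and 2 cm lower. Holding the posture for more than 30 s scored as catalepsy. ED50 by Litchfield-Wilcoxon.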

[5] = system: Mus musculus; test: In vivo Antipsychotic activity was quantified by inhibition of apomorphine-induced climbing(CL 95%) by mice; type: functional
In short: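 Male CD1 mice given test drug or vehicle, then 2 mg/kg apomorphine 30 min later. Housed singly in wire cylinders; 6 per dose, 12 controls. Climbing scored 0-2 every 10 min over 30 min. Scores at 20 and 30 min summed and averaged per group. ED50 from nonlinear curve fitting.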

[6] = target: T1, D(1A) dopamine receptor; test: In vitro ability to displace [3H]SCH-23390 binding from Dopamine receptor D1 in rat striatal membrane.; type: cell membranes
In short: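 Striatal membranes from male Sprague-Dawley rats, washed in Tris-HCl with 5 mM EDTA. Resuspended at 1.00 mg wet weight/750 µL in 50 mM Tris-HCl pH 7.4 with 120 mM NaCl, 5 mM KCl, 2 mM CaCl2 and 1 mM MgCl2. [3H]SCH23390 competition in duplicate, 15 min at 37 °C, filtered. Nonspecific binding defined with 1 µM final SCH23390. Ki = IC50/(1 + D/Kd).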

[7] = target: T2, 5-hydroxytryptamine receptor 2A; test: Compound was tested in vitro for its binding affinity towards 5-hydroxytryptamine 2A receptor from rat frontal cortex using [3H]-ketanserin as radioligand; type: tissue-based
In short: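 Frontal cortex from male 200-250-g Sprague-Dawley rats, homogenized in 0.32 M sucrose, then washed. Pellet incubated 15 min at 37 °C to strip endogenous 5-HT. Assay buffer Tris-HCl pH 8.07 with 4 mM CaCl2 and 0.1% ascorbic acid. [3H]ketanserin competition run in triplicate, 30 min at 37 °C, with GF/C filtration. Nonspecific binding defined with methysergide. Ki = IC50/(1 + D/Kd), with Kd taken from saturation binding.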

T2 sequence (P14842 whole entry): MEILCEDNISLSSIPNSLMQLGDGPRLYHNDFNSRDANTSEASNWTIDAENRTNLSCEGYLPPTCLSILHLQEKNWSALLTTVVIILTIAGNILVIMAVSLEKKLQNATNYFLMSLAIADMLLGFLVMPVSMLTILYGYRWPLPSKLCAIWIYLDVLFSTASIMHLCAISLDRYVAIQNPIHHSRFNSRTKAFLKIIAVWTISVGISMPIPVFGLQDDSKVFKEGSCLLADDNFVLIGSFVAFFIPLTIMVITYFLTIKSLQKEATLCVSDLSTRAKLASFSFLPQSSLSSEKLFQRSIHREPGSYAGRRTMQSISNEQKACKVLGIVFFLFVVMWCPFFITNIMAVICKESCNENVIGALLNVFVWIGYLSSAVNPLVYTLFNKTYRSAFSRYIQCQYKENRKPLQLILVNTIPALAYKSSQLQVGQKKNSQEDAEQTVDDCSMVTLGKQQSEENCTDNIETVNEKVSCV
T1 sequence (P18901 whole entry): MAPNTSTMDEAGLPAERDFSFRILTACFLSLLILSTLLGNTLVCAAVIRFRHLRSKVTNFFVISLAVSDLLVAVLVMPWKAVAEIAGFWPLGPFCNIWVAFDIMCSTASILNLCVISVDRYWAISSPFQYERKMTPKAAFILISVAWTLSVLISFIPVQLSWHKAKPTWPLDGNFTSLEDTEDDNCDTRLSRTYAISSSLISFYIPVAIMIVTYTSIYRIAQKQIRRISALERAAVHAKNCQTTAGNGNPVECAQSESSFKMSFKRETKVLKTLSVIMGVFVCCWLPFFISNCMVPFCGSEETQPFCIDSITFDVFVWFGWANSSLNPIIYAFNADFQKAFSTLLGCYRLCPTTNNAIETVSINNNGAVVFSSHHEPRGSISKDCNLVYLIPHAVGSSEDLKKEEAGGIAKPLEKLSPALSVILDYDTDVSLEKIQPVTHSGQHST

SMILES	Ki [1]	pA2 [2]	Ki [3]	ED50 [4]	ED50 [5]	Ki [6]	Ki [7]
O=C(CCCN1CCN(CCC2CCc3ccccc3C2=O)CC1)c1ccc(F)cc1 (stereo unspecified)	1350 nM	7.35	72.4 nM				
Cl.O=C(CCCN1CCN(CC2CC(=O)c3ccsc3C2)CC1)c1ccc(F)cc1 (stereo unspecified)	1350 nM	7.79	107 nM	> 2 mg/kg	> 8 mg/kg		
O=C(CCCN1CCN(CCC2Cc3ccccc3C2=O)CC1)c1ccc(F)cc1 (stereo unspecified)	1320 nM	7.3	123 nM				
O=C1CC(CN2CCC(C(=O)c3ccc(F)cc3)CC2)Cc2ccccc21 (stereo unspecified)		7.86					
COc1ccccc1N1CCN(CCC2CCc3ccccc3C2=O)CC1 (stereo unspecified)		6.72	40.7 nM			1480 nM	
COc1ccccc1N1CCN(CC2CC(=O)c3ccccc32)CC1.Cl (stereo unspecified)		6.21	891 nM	> 8 mg/kg	> 8 mg/kg	3720 nM	
Cl.O=C1c2sccc2CCC1CCN1CCC(c2noc3cc(F)ccc23)CC1 (stereo unspecified)	135 nM		6.76 nM	> 2 mg/kg	0.5 mg/kg		
O=C(CCCN1CCC(O)(c2ccc(Cl)cc2)CC1)c1ccc(F)cc1 [HALOPERIDOL]				0.67 mg/kg	0.14 mg/kg		
Cl.O=C(CCCN1CCN(CCC2CCc3sccc3C2=O)CC1)c1ccc(F)cc1 (stereo unspecified)	3090 nM	6.83		> 15 mg/kg	> 15 mg/kg		288 nM
Cc1nc2n(c(=O)c1CCN1CCC(c3noc4cc(F)ccc34)CC1)CCCC2 [RISPERIDONE]				> 2 mg/kg	0.09 mg/kg		
Cl.O=C1CC(CN2CCC(C(=O)c3ccc(F)cc3)CC2)c2ccccc21 (stereo unspecified)		8.13	26.3 nM	> 4 mg/kg	> 7 mg/kg	1550 nM	
Cl.O=C1CC(CN2CCC(c3noc4cc(F)ccc34)CC2)Cc2sccc21 (stereo unspecified)	129 nM	9.13	4.68 nM	> 8 mg/kg	1.46 mg/kg		
Cl.O=C(CCCN1CCN(CC2CC(=O)c3ccccc32)CC1)c1ccc(F)cc1 (stereo unspecified)		7.2	45.7 nM	> 8 mg/kg	> 8 mg/kg	7080 nM	
O=C(c1ccc(F)cc1)C1CCN(CCC2Cc3ccccc3C2=O)CC1 (stereo unspecified)		8.12					
Cl.O=C1CC(CN2CCC(C(=O)c3ccc(F)cc3)CC2)Cc2sccc21 (stereo unspecified)	427 nM	7.82	57.5 nM	> 16 mg/kg	1.25 mg/kg		
Cl.O=C1c2ccsc2CC1CCN1CCC(c2noc3cc(F)ccc23)CC1 (stereo unspecified)			1.74 nM	> 20 mg/kg	0.47 mg/kg	126 nM	
O=C(CCCN1CCN(CCC2Cc3sccc3C2=O)CC1)c1ccc(F)cc1 (stereo unspecified)		7.63	42.7 nM	> 15 mg/kg	3.34 mg/kg	324 nM	
COc1ccccc1N1CCN(CCC2CCc3sccc3C2=O)CC1.Cl (stereo unspecified)	5370 nM	6.95	145 nM	> 8 mg/kg	> 8 mg/kg		
O=C(O)C(=O)O.O=C(c1ccc(F)cc1)C1CCN(CCC2Cc3sccc3C2=O)CC1 (stereo unspecified)		8.92	7.08 nM	> 16 mg/kg	65 mg/kg	2510 nM	
CN1CCN(C2=Nc3cc(Cl)ccc3Nc3ccccc32)CC1 [CLOZAPINE]				> 50 mg/kg	2.21 mg/kg		
O=C(CCCN1CCN(CC2CC(=O)c3ccccc3C2)CC1)c1ccc(F)cc1 (stereo unspecified)		7.27	17.8 nM				
O=C(c1ccc(F)cc1)C1CCN(CCC2CCc3ccccc3C2=O)CC1 (stereo unspecified)		7.47					
Cl.O=C1c2ccsc2CCC1CCN1CCC(c2noc3cc(F)ccc23)CC1 (stereo unspecified)	295 nM	9.87		> 2 mg/kg	0.79 mg/kg		2.75 nM
Cl.O=C(c1ccc(F)cc1)C1CCN(CCC2CCc3ccsc3C2=O)CC1 (stereo unspecified)	562 nM		11.2 nM	> 4 mg/kg	1.98 mg/kg		
Cl.O=C(c1ccc(F)cc1)C1CCN(CCC2CCc3sccc3C2=O)CC1 (stereo unspecified)		9.02	1.45 nM	> 4 mg/kg	2.03 mg/kg	1380 nM	
O=C(c1ccc(F)cc1)C1CCN(CCC2CCCc3ccccc3C2=O)CC1 (stereo unspecified)		6.75	13.2 nM				
COc1ccccc1N1CCN(CC2CC(=O)c3ccccc3C2)CC1 (stereo unspecified)		6.48	513 nM				
COc1ccccc1N1CCN(CC2CC(=O)c3ccsc3C2)CC1.Cl (stereo unspecified)	> 10000 nM	5.9	1510 nM	> 8 mg/kg	> 8 mg/kg		
